pIC50: −log10 of the molar value. In brackets after ≈: the same amount, converted by molar mass.
Experiments:
[1] = tested on: M. tuberculosis H37Rv; test: M. tuberculosis H37Rv inhibition assay; assay type: cell-based; conditions: Mycobacterium tuberculosis, read-out: MIC H37Rv
[2] = tested on: HepG2 cells; test: HepG2 cytotoxicity assay; assay type: cell-based; conditions: Homo sapiens, HepG2, 48 h, read-out: Ctox.: IC50 HepG2
Method in brief: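 HepG2 cells were harvested while actively growing, with monolayers kept ≤50 % confluent, in Eagle's MEM with 10 % FBS, 1 % NEAA and 1 % penicillin/streptomycin. They were seeded at about 3000 cells per well (1.2×10^5 cells mL−1) onto predispensed test compound. Plates were incubated 48 h at 37 °C, 80 % humidity and 5 % CO2, equilibrated 30 min at room temperature, then developed with CellTiter-Glo for 10 min before luminescence reading.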

NNC(=O)c1ccncc1 [Isoniazid]
MIC [1]: 1.8 µM (≈ 0.247 µg/mL)
pIC50 [2]: 3.68

CO[C@H]1/C=C/O[C@@]2(C)Oc3c(C)c(O)c4c(O)c(c(/C=N/N5CCN(C)CC5)c(O)c4c3C2=O)NC(=O)/C(C)=C\C=C\[C@H](C)[C@H](O)[C@@H](C)[C@@H](O)[C@@H](C)[C@H](OC(C)=O)[C@@H]1C [Rifampicin]
MIC [1]: 0.02 µM (≈ 0.0165 µg/mL)
pIC50 [2]: < 3.59

From PMC3743164 (Chemmedchem, 2013)
